From ChEMBL document CHEMBL3627613, “4-Aminoquinoline derivatives as novel Mycobacterium tuberculosis GyrB inhibitors: Structural optimization, synthesis and biological evaluation” (Eur J Med Chem, 2015)
In brackets after ≈: the same amount, converted by molar mass. Activity calls are given as the source filed them. The rule behind the calls is not given here.

Assays:
[1] = Cytotoxicity against mouse RAW264.7 cells assessed as inhibition of cell viability at 50 uM incubated for 48 hrs at 37 degC by MTT assay relative to control; assay type: cell-based; settings: read-out: INH
Procedure, shortened: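 RAW 264.7 mouse macrophages, 5×10^5 cells per well, exposed to compound for 48 h at 37 °C under 5% CO2. MTT added 4 h before the end. Formazan dissolved in DMSO and absorbance read at 560 nm against blank. Triplicates, run twice.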

[2] = target: DNA gyrase subunit B (Mycobacterium smegmatis, UniProt P0C559); experiment: Inhibition of Mycobacterium smegmatis DNA gyrase B expressed in Escherichia coli BL21 (DE3) pLysS cells assessed as reduction in ATPase activity incubated for 100 mins by inorganic phosphate detection assay; set-up: species or system Mycolicibacterium smegmatis
[3] = target: DNA gyrase subunit B (Escherichia coli) (UniProt P0AES6); experiment: Inhibition of Escherichia coli Inspiralis DNA gyrase B assessed as reduction in ATPase activity at 100 uM incubated for 100 mins by inorganic phosphate detection assay
[4] = target: DNA gyrase subunit B (Staphylococcus aureus) (UniProt P0A0K8); experiment: Inhibition of Staphylococcus aureus DNA gyrase B assessed as reduction in ATPase activity at 100 uM incubated for 100 mins by inorganic phosphate detection assay
[5] = target: DNA gyrase subunit A/DNA gyrase subunit B (Mycobacterium tuberculosis (strain ATCC 25618 / H37Rv), UniProt P9WG45+P9WG47); experiment: Inhibition of DNA gyrase GyrA/GyrB in Mycobacterium tuberculosis incubated for 30 mins assessed as reduction in supercoiling of relaxed relaxed pBR322 DNA by ethidium bromide staining based agarose gel electrophoresis method
[6] = system: Mycobacterium tuberculosis; experiment: Antimycobacterial activity against Mycobacterium tuberculosis H37Rv assessed as growth inhibition incubated for 7 days by microplate alamar blue assay; assay type: functional; settings: 168 h
Procedure, shortened: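 M. tuberculosis H37Rv inoculum from fresh LJ medium, resuspended in 7H9 broth (0.1% casitone, 0.5% glycerol, OADC), set to McFarland No. 1 and diluted 1:20. Two-fold serial compound dilutions in 7H9-S, with growth and sterile controls. Incubated 7 days at 37 °C, then alamar blue overnight. MIC is the lowest concentration preventing the blue-to-pink colour change.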

[7] = target: DNA gyrase subunit B (Mycobacterium smegmatis) (UniProt P0C559); experiment: Binding affinity to Mycobacterium smegmatis DNA gyrase B assessed as changing in melting temperature of the protein-ligand complex by differential scanning fluorometry; settings: Mycolicibacterium smegmatis
Procedure, shortened: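 His-tagged M. smegmatis GyrB expressed in E. coli BL21(DE3)pLysS and Ni-NTA purified, used at 2 mg/mL. Native protein and protein-ligand complex heated from 25 to 95 °C in 0.1 °C steps with 50X SYPRO orange. Read-out is the Tm shift of the complex relative to native protein.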

Chain of DNA gyrase subunit A/DNA gyrase subunit B (P9WG45 whole entry): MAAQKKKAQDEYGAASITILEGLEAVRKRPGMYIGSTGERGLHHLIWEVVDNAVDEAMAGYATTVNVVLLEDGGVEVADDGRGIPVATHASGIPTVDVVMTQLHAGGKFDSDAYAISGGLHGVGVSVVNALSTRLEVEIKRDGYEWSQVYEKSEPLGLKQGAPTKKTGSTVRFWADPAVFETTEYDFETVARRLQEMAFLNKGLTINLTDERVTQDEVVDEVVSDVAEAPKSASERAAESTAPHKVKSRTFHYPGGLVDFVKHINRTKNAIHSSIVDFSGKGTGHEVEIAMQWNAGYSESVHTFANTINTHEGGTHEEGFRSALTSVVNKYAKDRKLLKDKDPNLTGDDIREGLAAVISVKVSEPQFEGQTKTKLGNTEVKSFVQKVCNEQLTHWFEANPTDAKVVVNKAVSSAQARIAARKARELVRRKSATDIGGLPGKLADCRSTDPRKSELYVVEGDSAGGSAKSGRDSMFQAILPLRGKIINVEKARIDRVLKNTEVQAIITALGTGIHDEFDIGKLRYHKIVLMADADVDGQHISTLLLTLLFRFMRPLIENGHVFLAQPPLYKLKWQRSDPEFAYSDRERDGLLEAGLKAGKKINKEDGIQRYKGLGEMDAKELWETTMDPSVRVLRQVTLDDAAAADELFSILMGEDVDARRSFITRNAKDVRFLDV
Chain of DNA gyrase subunit A/DNA gyrase subunit B (P9WG47 whole entry): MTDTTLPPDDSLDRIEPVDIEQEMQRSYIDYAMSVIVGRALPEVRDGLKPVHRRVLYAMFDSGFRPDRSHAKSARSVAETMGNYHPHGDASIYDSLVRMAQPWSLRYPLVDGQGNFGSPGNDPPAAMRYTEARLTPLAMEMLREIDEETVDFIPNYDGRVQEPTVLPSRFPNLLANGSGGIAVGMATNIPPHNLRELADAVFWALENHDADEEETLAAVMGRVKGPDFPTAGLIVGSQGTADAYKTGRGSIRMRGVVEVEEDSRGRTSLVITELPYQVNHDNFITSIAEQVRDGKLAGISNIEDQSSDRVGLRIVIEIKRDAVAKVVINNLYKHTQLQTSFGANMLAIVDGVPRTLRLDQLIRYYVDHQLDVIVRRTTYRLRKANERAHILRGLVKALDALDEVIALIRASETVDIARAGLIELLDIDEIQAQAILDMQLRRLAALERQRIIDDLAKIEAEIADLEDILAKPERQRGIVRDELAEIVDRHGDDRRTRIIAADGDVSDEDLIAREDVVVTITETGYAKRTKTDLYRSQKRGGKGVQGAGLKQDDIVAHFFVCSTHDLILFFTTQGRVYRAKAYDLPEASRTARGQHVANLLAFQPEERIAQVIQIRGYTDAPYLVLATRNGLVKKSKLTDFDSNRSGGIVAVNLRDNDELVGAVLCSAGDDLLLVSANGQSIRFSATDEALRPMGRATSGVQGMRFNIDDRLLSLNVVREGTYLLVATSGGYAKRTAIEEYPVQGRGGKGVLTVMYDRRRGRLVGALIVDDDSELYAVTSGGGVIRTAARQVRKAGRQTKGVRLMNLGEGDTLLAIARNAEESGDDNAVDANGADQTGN
Chain of DNA gyrase subunit B (P0C559 whole entry): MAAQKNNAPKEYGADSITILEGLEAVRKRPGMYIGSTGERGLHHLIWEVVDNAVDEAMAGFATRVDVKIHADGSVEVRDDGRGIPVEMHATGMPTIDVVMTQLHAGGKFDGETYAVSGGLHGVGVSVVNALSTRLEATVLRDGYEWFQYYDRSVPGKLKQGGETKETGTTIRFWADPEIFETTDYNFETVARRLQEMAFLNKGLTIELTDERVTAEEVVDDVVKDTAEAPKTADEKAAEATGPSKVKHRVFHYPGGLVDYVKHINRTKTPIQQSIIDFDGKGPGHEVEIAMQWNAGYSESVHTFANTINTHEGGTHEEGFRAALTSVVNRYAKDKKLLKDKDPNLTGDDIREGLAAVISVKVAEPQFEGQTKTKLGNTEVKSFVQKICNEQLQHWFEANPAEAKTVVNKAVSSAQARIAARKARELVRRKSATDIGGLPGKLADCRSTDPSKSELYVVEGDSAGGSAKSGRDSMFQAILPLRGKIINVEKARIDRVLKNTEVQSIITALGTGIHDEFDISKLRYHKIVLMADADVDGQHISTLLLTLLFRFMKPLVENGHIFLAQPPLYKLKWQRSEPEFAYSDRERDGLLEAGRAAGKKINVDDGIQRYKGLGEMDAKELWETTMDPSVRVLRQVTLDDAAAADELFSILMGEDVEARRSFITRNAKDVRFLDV
Chain of DNA gyrase subunit B (Mycobacterium smegmatis) (P0C559 2-675 limits assumed): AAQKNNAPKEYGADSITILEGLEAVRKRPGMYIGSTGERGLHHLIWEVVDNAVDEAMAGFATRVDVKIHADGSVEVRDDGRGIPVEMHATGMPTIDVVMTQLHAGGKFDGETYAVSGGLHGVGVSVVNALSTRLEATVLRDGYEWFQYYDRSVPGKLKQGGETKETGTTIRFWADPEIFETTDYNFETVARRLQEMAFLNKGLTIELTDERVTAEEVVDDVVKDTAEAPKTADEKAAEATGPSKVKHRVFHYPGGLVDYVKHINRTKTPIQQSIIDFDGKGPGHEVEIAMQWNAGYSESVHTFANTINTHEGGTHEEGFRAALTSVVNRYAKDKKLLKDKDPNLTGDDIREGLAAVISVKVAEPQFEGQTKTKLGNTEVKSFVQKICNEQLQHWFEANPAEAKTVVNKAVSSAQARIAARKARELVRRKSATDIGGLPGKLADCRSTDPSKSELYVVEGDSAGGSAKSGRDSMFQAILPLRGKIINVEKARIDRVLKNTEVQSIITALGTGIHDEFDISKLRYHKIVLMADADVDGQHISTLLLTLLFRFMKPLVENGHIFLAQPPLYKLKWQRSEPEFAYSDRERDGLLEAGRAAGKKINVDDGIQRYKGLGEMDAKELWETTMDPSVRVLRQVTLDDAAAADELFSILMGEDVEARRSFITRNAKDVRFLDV
Chain of DNA gyrase subunit B (Staphylococcus aureus) (P0A0K8 2-644 limits assumed): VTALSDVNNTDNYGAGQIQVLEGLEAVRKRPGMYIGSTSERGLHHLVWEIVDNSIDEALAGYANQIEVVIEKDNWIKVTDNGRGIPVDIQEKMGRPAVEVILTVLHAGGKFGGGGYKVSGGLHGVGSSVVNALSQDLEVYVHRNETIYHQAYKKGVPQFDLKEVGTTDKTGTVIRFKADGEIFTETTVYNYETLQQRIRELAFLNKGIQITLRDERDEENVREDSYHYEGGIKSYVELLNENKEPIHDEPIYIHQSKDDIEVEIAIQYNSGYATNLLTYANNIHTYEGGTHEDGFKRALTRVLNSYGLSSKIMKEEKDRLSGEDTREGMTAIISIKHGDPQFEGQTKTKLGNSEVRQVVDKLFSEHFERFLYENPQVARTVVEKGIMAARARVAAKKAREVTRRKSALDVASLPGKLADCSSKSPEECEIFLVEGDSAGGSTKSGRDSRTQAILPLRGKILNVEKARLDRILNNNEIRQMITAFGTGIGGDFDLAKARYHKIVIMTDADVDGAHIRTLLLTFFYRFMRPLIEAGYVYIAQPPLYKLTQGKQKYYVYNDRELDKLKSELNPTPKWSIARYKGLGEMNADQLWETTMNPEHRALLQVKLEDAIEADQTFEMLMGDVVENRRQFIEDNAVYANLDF

SMILES	cytotoxicity at 48 h, 50 µM [1] [%]	IC50 [2] [µM]	inhibition [3]	inhibition [4]	IC50 [5] [µM]	MIC [6] [µM]	ΔTm [7] [°C]
CCN1CCN(CCCOc2ccc(Nc3c(C(=O)O)cnc4ccc(OC)cc34)cc2)CC1	0.66	0.86	inactive	inactive	0.63	3.3 (≈ 1.53 µg/mL)	3.3
CCOC(=O)c1cnc2ccc(OC)cc2c1Nc1ccc(NCCCN2CCN(CC)CC2)cc1	21.4	9.55	–	–	8.52	25.4 (≈ 12.5 µg/mL)	–
CCOC(=O)c1cnc2ccc(F)cc2c1Nc1ccc(NCCCN2CCOCC2)cc1	19.6	11.3	–	–	4.61	13.4 (≈ 6.09 µg/mL)	–
CCN1CCN(CCCNc2ccc(Nc3c(C(=O)NN)cnc4ccc(OC)cc34)cc2)CC1	2.56	3.26	–	–	2.55	13.1 (≈ 6.25 µg/mL)	–
CCOC(=O)c1cnc2ccccc2c1Nc1ccc(OCCCN2CCOCC2)cc1	17.7	22.8	–	–	7.53	28.7 (≈ 12.5 µg/mL)	–
NNC(=O)c1cnc2ccc(F)cc2c1Nc1ccc(NCCCN2CCOCC2)cc1	29.1	18.7	–	–	10.6	23.6 (≈ 10.3 µg/mL)	–
CCN1CCN(CCCNc2ccc(Nc3c(C(=O)NN)cnc4ccc(C(F)(F)F)cc34)cc2)CC1	1.59	26.3	–	–	11	30 (≈ 15.5 µg/mL)	–
CCN1CCN(CCCOc2ccc(Nc3c(C(=O)O)cnc4ccccc34)cc2)CC1	13.4	21.7	–	–	10.2	27.2 (≈ 11.8 µg/mL)	–
CCOC(=O)c1cnc2ccc(F)cc2c1Nc1ccc(OCCCN2CCOCC2)cc1	44.1	16.9	–	–	7.63	21.7 (≈ 9.85 µg/mL)	–
CCOC(=O)c1cnc2ccc(C(F)(F)F)cc2c1Nc1ccc(NCCCN2CCN(CC)CC2)cc1	20.1	8.82	–	–	3.77	1.47 (≈ 0.779 µg/mL)	–
O=C(O)c1cnc2ccccc2c1Nc1ccc(NCCCN2CCOCC2)cc1	0.55	11.3	–	–	5.56	7.69 (≈ 3.13 µg/mL)	–
O=C(O)c1cnc2ccc(C(F)(F)F)cc2c1Nc1ccc(OCCCN2CCOCC2)cc1	22.6	27.8	–	–	14.3	13.2 (≈ 6.25 µg/mL)	–
CCN1CCN(CCCNc2ccc(Nc3c(C(=O)O)cnc4ccccc34)cc2)CC1	32.3	11.3	–	–	5.88	11.8 (≈ 5.12 µg/mL)	–
CCOC(=O)c1cnc2ccc(OC)cc2c1Nc1ccc(NCCCN2CCOCC2)cc1	19.3	22.3	–	–	9.32	23.4 (≈ 10.9 µg/mL)	–
CCOC(=O)c1cnc2ccccc2c1Nc1ccc(NCCCN2CCN(CC)CC2)cc1	20.4	11.7	–	–	3.25	6.77 (≈ 3.13 µg/mL)	–
CCN1CCN(CCCOc2ccc(Nc3c(C(=O)O)cnc4ccc(C(F)(F)F)cc34)cc2)CC1	13.4	7.91	–	–	3.54	19.8 (≈ 9.93 µg/mL)	–
CCN1CCN(CCCOc2ccc(Nc3c(C(=O)NN)cnc4ccc(C(F)(F)F)cc34)cc2)CC1	20.1	11.9	–	–	9.33	11.5 (≈ 5.95 µg/mL)	–
CCOC(=O)c1cnc2ccc(C(F)(F)F)cc2c1Nc1ccc(NCCCN2CCOCC2)cc1	20.2	6.62	–	–	3.12	49.8 (≈ 25 µg/mL)	–
CCOC(=O)c1cnc2ccccc2c1Nc1ccc(OCCCN2CCN(CC)CC2)cc1	21.4	> 50	–	–	23.9	13.5 (≈ 6.25 µg/mL)	–
O=C(O)c1cnc2ccc(F)cc2c1Nc1ccc(OCCCN2CCOCC2)cc1	10.8	31.3	–	–	16.9	14.7 (≈ 6.25 µg/mL)	–
NNC(=O)c1cnc2ccc(C(F)(F)F)cc2c1Nc1ccc(NCCCN2CCOCC2)cc1	7.94	47.2	–	–	19.9	25.6 (≈ 12.5 µg/mL)	–
COc1ccc2ncc(C(=O)O)c(Nc3ccc(NCCCN4CCOCC4)cc3)c2c1	16.1	38.9	–	–	12.6	28.6 (≈ 12.5 µg/mL)	–
O=C(O)c1cnc2ccc(C(F)(F)F)cc2c1Nc1ccc(NCCCN2CCOCC2)cc1	19.1	7.89	–	–	3.77	6.59 (≈ 3.13 µg/mL)	–
CCN1CCN(CCCNc2ccc(Nc3c(C(=O)O)cnc4ccc(OC)cc34)cc2)CC1	20.1	1.32	–	–	0.93	3.48 (≈ 1.61 µg/mL)	–
NNC(=O)c1cnc2ccccc2c1Nc1ccc(NCCCN2CCOCC2)cc1	6.48	> 50	–	–	22.9	44.9 (≈ 18.9 µg/mL)	–
CCN1CCN(CCCOc2ccc(Nc3c(C(=O)O)cnc4ccc(F)cc34)cc2)CC1	24.2	6.82	–	–	5.96	6.91 (≈ 3.13 µg/mL)	–
NNC(=O)c1cnc2ccc(C(F)(F)F)cc2c1Nc1ccc(OCCCN2CCOCC2)cc1	0.07	38.7	–	–	19.9	36.4 (≈ 17.8 µg/mL)	–
O=C(O)c1cnc2ccc(F)cc2c1Nc1ccc(NCCCN2CCOCC2)cc1	13.1	15	–	–	4.44	29.5 (≈ 12.5 µg/mL)	–
